In ChEMBL document CHEMBL5034022, “Pharmacophore-Based Design of Phenyl-[hydroxycyclohexyl] Cycloalkyl-Carboxamide Mitofusin Activators with Improved Neuronal Activity” (J Med Chem, 2021):

Legend:
[1] = MRT (0 to infinity) in overnight fasted CD-1 mouse total plasma at 50 mg/kg, po by HPLC analysis; format: ADME, organism-based
In short: (§1)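 Overnight-fasted 7-9 week male CD-1 mice, food returned 4 h post-dose, given 50 mg/kg by oral gavage (5 mg/mL in 30% SBE-β-CD); plasma and brain (homogenized in MeOH/15 mM PBS) quenched with ACN internal-standard mix, HPLC; free levels calculated from mouse plasma and brain protein binding; mean ± SEM, 3 mice per time point.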

[2] = MRT (0 to infinity) in overnight fasted CD-1 mouse total brain at 50 mg/kg, po by HPLC analysis; format: ADME, organism-based; in short: as §1
[3] = Volume of distribution at steady state in CD-1 mouse at 10 mg/kg, iv administered as single dose by HPLC analysis; format: ADME, organism-based; conditions: in vivo, read-out: Vdss
In short: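 Single 10 mg/kg IV dose of enantiomeric mixture in 10%DMSO/90%(30%HP-b-CD) to 7-9 week male CD-1 mice; plasma collected over time, proteins precipitated with ACN containing warfarin internal standard, analysed by HPLC; non-compartmental analysis; mean ± SEM, 3 mice per condition.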

[4] = Plasma protein binding in mouse assessed as bound fraction at 2 uM measured after 120 mins by equilibrium dialysis method; format: ADME, cell-free; conditions: read-out: PPB (converted)
[5] = Plasma protein binding in human assessed as bound fraction at 2 uM incubated for 120 mins by equilibrium dialysis method; format: ADME, cell-free; conditions: read-out: PPB (converted)
[6] = Activation of Mitofusin in MFN2 deficient mouse MEF cells assessed as mitochondria elongation
[7] = Tmax in non-fasted CD-1 mouse spinal cord at 50 mg/kg, po by HPLC analysis; format: ADME, organism-based
In short: (§2)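 Oral gavage 50 mg/kg (5 mg/mL in 10%DMSO/90%(30%HP-b-CD)) to non-fasted 7-9 week male CD-1 mice; brain, spinal cord and sciatic nerve homogenized in water, diluted in control mouse plasma, ACN precipitation with warfarin internal standard, HPLC; non-compartmental time-concentration analysis; 3 mice per condition.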

[8] = Tmax in non-fasted CD-1 mouse brain at 50 mg/kg, po by HPLC analysis; format: ADME, organism-based; in short: as §2
[9] = Tmax in non-fasted CD-1 mouse right sciatic nerve at 50 mg/kg, po by HPLC analysis; format: ADME, organism-based; in short: as §2
[10] = Tmax in non-fasted CD-1 mouse left sciatic nerve at 50 mg/kg, po by HPLC analysis; format: ADME, organism-based; in short: as §2

Question: For `O=C(CCCCCc1ccccc1)N[C@H]1CC[C@H](O)CC1`, which MRT inf [1] is on record?
Answer: 60.6 min

Question: What about the MRT inf [2] of the same compound?
Answer: 57.5 min

Question: With `O=C(N[C@H]1CC[C@H](O)CC1)C1CC1CCCc1ccccc1` (some centres not stated) as the compound, how does the Vd [3] read?
Answer: 0.6 L/kg

Question: What does the source list for `O=C(N[C@H]1CC[C@H](O)CC1)C1CCC(CCCc2ccccc2)C1` (some centres not stated)?
Answer: fraction unbound at 2 h, 2 µM [4]: 0.012; fraction unbound at 2 h, 2 µM [5]: 0.0075; EC50 [6]: 0.0153 µM

Question: Which results are given for `O=C(N[C@H]1CC[C@H](O)CC1)[C@@H]1C[C@H]1CCCc1ccccc1`?
Answer: MRT inf [1]: 115 min; Tmax [7]: 30 min; Tmax [8]: 30 min; MRT inf [2]: 119 min; Tmax [9]: 30 min; Tmax [10]: 30 min
